Screening results deposited in PubChem by Johns Hopkins Ion Channel Center.
Shown are actives, neighbours in structure and some others; about 3.1% of the full set was active somewhere.
KCNK9 inh: inhibitors of human KCNK9 two-pore domain potassium channel | 310,000 compounds, 1.2% hits | B-score at 10 µM | Q9NPC2 | HEK293 KCNK9, FluxOR thallium flux fluorescence; hits give low values | AID 488922;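 active means ratio B-score over 3 SD below the library mean, with starting fluorescence within 5 SD of its mean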;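 further: negative B-score means less thallium flux so channel inhibition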
KCNQ1 act: human KCNQ1 channel potentiation or activation | B-score at 10 µM | P51787 | AID 2648 | 310,000 compounds, 0.35% hits | CHO-K1 KCNQ1, thallium flux FluxOR fluorescence; hits give high values;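 active means fluorescence ratio B-score, a plate-corrected score, at least three library SD, with initial intensity B-score within 5 SD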
Target sequence (P51787 whole entry, looked up): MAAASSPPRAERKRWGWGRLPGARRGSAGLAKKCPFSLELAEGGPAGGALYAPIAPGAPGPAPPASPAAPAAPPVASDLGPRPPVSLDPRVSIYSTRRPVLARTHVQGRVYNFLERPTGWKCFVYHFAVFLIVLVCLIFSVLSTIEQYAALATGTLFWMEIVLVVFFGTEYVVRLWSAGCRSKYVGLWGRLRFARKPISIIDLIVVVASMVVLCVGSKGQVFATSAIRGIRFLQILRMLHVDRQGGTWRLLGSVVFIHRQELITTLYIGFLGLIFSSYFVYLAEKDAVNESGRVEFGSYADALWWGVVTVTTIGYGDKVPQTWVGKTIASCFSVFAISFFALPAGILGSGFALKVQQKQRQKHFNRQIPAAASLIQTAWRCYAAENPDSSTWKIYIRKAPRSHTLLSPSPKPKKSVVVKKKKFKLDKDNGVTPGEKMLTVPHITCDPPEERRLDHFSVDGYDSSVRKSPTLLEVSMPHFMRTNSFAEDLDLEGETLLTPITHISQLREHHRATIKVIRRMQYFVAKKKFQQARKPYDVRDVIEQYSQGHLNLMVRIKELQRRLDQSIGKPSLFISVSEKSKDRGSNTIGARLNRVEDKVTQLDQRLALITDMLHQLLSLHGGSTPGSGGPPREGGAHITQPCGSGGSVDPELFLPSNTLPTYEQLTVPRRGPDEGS
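assay system = KCNQ1-transfected CHO-K1 cells | medium = assay buffer with matched DMSO | probe or stimulus = depolarizing K+/Tl+ stimulus, K2SO4 and Tl2SO4 each 12.5 mM in 5x stock | dosing = single dose | incubation = dye 90 min, compound 20 min, room temperature | detection = kinetic FluxOR fluorescence, 10 s baseline plus 110 s post-stimulus | evaluation = ratio B score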
hERG rescue: compounds protecting human hERG from proarrhythmic drug block. activation (rescue from dofetilide block), less the hit threshold, % at 10 µM. 310,000 compounds, 0.51% hits. CHO-hERG, FluxOR thallium flux, dofetilide IC70 present. AID 1511;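 active means activation above the mean of controls blocked by dofetilide plus 5 SD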;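 further: thallium influx through hERG after potassium depolarization seen as dye fluorescence rise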
KCNK3 inh: human KCNK3 channel inhibition, primary screen | O14649 | CHO-KCNK3 thallium flux, FluxOR fluorescence; hits give low values | B-score at 10 µM | 340,000 compounds, 0.84% hits;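 active means B-score under library mean minus 4 SD, starting fluorescence ratio at most library mean plus 5 SD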;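 further: more negative B-score means stronger inhibition of thallium flux through KCNK3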
KCNQ1 inh: blocks the human KCNQ1 potassium channel; AID 2642; CHO-K1 KCNQ1, FluxOR thallium flux fluorescence; hits give high values; 310,000 compounds, 1.3% hits; P51787; B-score at 10 µM;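 active means compounds whose thallium flux B-score, printed positive for inhibition, exceeds three library SD while starting fluorescence stays within three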;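 further: channel opened by potassium depolarization with thallium stimulus after 20 min compound exposure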
KCNK9 inh conf: human KCNK9 inhibitor confirmation; shares compounds with KCNK9 inh; HEK293 KCNK9 cells, FluxOR thallium flux fluorescence; AID 492992; 4,900 compounds, 43% hits; inhibition, % at 10 µM;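 active means thallium signal inhibited by more than 5 SD of the compound-free buffer control wells, on both duplicate plates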;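 further: 0% = assay buffer control wells without compound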
Kir21 sel: tests whether KCNK9 modulators also affect mouse Kir2.1; inhibition, % at 10 µM; shares compounds with KCNK9 inh; AID 492993; Kir2.1 cells, FluxOR thallium flux fluorescence; 4,900 compounds, 4% hits;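 active means thallium signal drop more than 5 SD beyond the mean of the no-compound control wells, seen in both duplicate plates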;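 further: signal is fluorescence rise after thallium addition divided by baseline fluorescence; plate controls were assay buffer only for no effect and full block by chlorpromazine control for full effect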
KCNK9 uninduced: second check of KCNK9 modulator effects in non-induced HEK293 cells; AID 492997; inhibition, % at 10 µM; 4,900 compounds, 40% hits; shares compounds with KCNK9 inh; FluxOR thallium flux;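 active means thallium signal drop beyond 5 SD of the untreated control mean, on both duplicate plates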;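 further: plate controls were buffer only IC0 wells for no effect and SID17386958 at its maximal inhibitory level for full effect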
Starred values were filed as active, the others as inactive; i = inactive; / = no result shown.

SMILES	KCNK9 inh	KCNQ1 act	hERG rescue	KCNK3 inh	KCNQ1 inh	KCNK9 inh conf	Kir21 sel	KCNK9 uninduced
O=C1CC(N2CCC(c3nc4ccccc4o3)CC2)C(=O)N1c1cc(Cl)cc(Cl)c1 (stereo unspecified)	-8.6*	i	-5.8	i	8*	43.0%*	i	i
COc1ccc2c(c1)C1=NN(/C(C)=C/C(C)=O)C(c3cccc(F)c3)C1CC2 (stereo unspecified)	-11.6*	i	-16.2	i	i	44.0%*	i	33.0%*
O=C1C2C3C=CC(C3)C2C(=O)N1c1ccc(N2CCN(c3ccccn3)CC2)c([N+](=O)[O-])c1 (stereo unspecified)	i	i	-7.9	i	i	/	/	/
CCN(CC)S(=O)(=O)c1ccc2c(c1)c(=O)c(C(=O)N1CCN(c3ccccn3)CC1)cn2C	i	i	-7.0	i	i	/	/	/
CCc1ccc(NSc2ccccc2[N+](=O)[O-])cc1	-8.84*	i	-7.5	i	i	42.0%*	i	28.0%*
Cc1cc(C)nc(N/N=C/c2ccccc2OCc2ccc([N+](=O)[O-])cc2)n1	-14.9*	i	-8.2	i	i	51.0%*	i	28.5%*
COC(=O)C(Cc1ccc(OC(=O)c2ccc(C(F)(F)F)cc2)cc1)N1Cc2ccccc2C1=O (stereo unspecified)	i	i	-10.1	i	6*	i	i	i
O=C(Nc1c(S(=O)(=O)c2ccc(Cl)cc2)csc1Br)c1ccccc1Cl	-10.9*	i	-5.4	i	i	37.5%*	i	35.0%*
O=C(NC1CCCCCC1)c1cc(S(=O)(=O)N2CCC3(CC2)OCCO3)ccc1F	i	i	-9.0	i	i	i	i	i
COc1cccc(CN(C)C(=O)c2cc(COc3c(F)cccc3F)on2)c1	i	i	-10.3	i	i	i	i	i
C=C1CCN([C@H](C(=O)O)C(C)C)S(=O)(=O)c2ccccc21	i	i	-7.7	i	i	/	/	/
O=C1Cc2cc(S(=O)(=O)NCc3ccccc3Cl)cc3c2N1CCC3	i	i	-5.9	i	i	/	/	/
COC(=O)[C@H]1C[C@@H](c2ccccc2)[C@H](C)C1(C)C	/	/	/	i	/	/	/	/
CC(C)c1ccc(NC(=O)c2cccc(Br)c2)cc1	-8.76*	i	-8.0	i	i	38.5%*	i	i
O=C(NCc1ccc(F)cc1)c1cc(-c2ccncc2)nc2ccccc12	i	i	-24.4	i	i	/	/	/
Cc1cccc(C2(c3cccc(C)c3)OC(=O)c3ccccc32)c1	-18.6*	i	-13.0	i	i	78.0%*	i	43.0%*
CCCCOC(=O)c1ccc(NC(=O)C(=O)CC(=O)c2ccc(OC)cc2)cc1	i	i	-5.7	i	i	/	/	/
COC(=O)c1cnc(N)s1	/	/	/	i	/	/	/	/
S=C1NC[C@H](c2ccccc2)N1CCCCC1CCCCC1	i	i	-7.5	i	i	/	/	/
Fc1ccc(Cn2c(SCc3ccc(F)c(F)c3)nnc2C(F)(F)F)cc1	-8.95*	i	-18.4	i	i	29.0%*	i	38.5%*
COc1ccccc1Nc1cc(C(=O)N2CCc3ccccc3C2)c2ccccc2n1	i	i	-15.7	/	i	/	/	/
Cc1ccccc1/C=C/c1nc2ccccc2c(=O)n1Cc1ccccc1	i	i	-3.3	i	i	/	/	/
CN(CCc1ccccc1)C(=O)c1cc(COc2ccc(F)cc2Cl)on1	i	i	-8.1	i	i	i	i	i
COc1ccc(N2CC(C)Cn3c2nc2c3c(=O)n(Cc3ccc(C)cc3)c(=O)n2C)c(OC)c1 (stereo unspecified)	i	i	-14.7	i	i	i	i	i
COc1cccc(OCCn2cccc2/C=C2/C(=N)N3OC(C)=CC3=NC2=O)c1	i	i	-7.7	i	i	/	/	/
Cc1ccc(C(=O)N2CCCC(C(F)(F)F)C2)cc1S(=O)(=O)N1CCOCC1 (stereo unspecified)	/	/	/	i	/	/	/	/
CCOC(=O)c1c(C)[nH]c(C(=O)Cn2c(=O)c3c(ncn3CC)n(Cc3ccccc3)c2=O)c1C	i	i	-4.0	i	i	i	i	i
